{"source": "ChEMBL document CHEMBL4334447", "about": "“Discovery of 4-Aminoquinoline-3-carboxamide Derivatives as Potent Reversible Bruton's Tyrosine Kinase Inhibitors for the Treatment of Rheumatoid Arthritis” (J Med Chem, 2019)", "key": {"[1]": {"target": "T1, Tyrosine-protein kinase BTK (Homo sapiens, UniProt Q06187)", "T1 sequence (Q06187 whole entry)": "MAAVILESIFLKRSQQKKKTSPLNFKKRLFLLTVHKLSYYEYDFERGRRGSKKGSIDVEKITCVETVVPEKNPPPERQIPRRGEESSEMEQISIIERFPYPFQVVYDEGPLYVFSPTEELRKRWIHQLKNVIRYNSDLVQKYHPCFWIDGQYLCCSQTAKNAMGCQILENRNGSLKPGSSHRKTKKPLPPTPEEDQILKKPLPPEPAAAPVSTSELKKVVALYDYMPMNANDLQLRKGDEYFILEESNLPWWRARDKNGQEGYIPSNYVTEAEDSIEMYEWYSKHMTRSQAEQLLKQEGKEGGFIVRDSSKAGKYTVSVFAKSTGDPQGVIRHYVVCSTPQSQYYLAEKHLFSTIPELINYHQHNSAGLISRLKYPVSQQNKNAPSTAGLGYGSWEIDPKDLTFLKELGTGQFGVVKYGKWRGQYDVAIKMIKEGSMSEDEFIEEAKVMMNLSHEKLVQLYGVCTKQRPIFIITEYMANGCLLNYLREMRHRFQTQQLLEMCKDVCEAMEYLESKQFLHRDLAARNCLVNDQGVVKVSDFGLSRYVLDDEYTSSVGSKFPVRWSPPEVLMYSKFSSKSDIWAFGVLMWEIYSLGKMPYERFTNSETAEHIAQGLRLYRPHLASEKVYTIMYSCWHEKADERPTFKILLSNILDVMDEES", "assay": "Reversible inhibition of sodium orthovanadate-stimulated BTK autophosphorylation at Tyr223 residues in human Ramos cells preincubated for 2 hrs followed by sodium orthovanadate addition and measured after 15 mins by Western blot analysis", "format": "cell-based"}, "[2]": {"assay": "Kinetic aqueous solubility of the compound in pH 7.4 phosphate buffered saline incubated for 24 hrs under shaking condition by HPLC analysis", "format": "physicochemical", "details": "read-out: Kinetic_solubility", "method_in_brief": "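Dry powder shaken 24 h at 25 °C in 0.1 M phosphate buffer, pH 7.4, then filtered through a 0.45 µm membrane. Concentration determined by HPLC against a standard of the compound in DMSO. Mean of three separate assays in triplicate.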"}, "[3]": {"target": "T1, Tyrosine-protein kinase BTK", "assay": "Reversible inhibition of FAM-labeled peptide binding to full-length human N-terminal GST-tagged BTK (2 to 659 residues) expressed in baculovirus infected Sf21 insect cells at preincubated for 10 mins followed by FAM-labeled peptide addition and measured by off-chip mobility shift assay"}, "[4]": {"target": "Epidermal growth factor receptor (Homo sapiens, UniProt P00533)", "sequence (P00533 whole entry, the tested form may be a part)": "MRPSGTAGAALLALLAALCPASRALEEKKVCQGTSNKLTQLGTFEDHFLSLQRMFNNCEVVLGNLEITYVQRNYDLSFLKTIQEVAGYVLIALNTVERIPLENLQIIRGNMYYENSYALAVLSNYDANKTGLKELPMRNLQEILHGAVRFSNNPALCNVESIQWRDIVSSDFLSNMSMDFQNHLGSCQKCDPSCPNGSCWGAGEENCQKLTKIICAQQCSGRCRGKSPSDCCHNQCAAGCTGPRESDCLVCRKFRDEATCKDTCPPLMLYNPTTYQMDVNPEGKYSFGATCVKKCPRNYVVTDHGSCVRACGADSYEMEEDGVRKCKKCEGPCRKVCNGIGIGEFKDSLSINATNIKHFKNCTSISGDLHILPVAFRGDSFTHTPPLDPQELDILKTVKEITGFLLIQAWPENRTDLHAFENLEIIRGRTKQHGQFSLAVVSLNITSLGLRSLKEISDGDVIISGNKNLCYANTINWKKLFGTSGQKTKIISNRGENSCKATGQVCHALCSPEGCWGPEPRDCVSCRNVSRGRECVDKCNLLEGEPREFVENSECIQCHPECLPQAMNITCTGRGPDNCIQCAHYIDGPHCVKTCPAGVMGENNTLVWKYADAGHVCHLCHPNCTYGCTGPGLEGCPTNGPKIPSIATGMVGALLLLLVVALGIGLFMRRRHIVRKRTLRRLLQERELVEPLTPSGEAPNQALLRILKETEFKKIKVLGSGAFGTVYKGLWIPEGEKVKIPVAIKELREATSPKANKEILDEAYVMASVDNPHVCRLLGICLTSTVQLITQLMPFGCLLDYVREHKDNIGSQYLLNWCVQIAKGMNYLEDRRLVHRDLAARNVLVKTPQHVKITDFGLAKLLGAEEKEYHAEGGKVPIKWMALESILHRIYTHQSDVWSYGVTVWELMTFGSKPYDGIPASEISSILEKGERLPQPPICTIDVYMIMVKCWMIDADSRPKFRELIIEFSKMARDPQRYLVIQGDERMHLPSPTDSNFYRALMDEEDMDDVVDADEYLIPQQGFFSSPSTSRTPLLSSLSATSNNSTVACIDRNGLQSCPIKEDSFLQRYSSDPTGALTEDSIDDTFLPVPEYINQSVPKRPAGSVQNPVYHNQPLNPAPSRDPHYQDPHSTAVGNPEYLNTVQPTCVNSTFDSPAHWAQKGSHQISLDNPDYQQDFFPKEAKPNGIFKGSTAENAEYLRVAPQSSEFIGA", "assay": "Inhibition of recombinant human GST-tagged EGFR cytoplasmic domain (668 to 1210 residues) expressed in baculovirus expression system using Z'-lyte-labelled tyr-4 peptide as substrate measured after 1 hr by FRET assay", "method_in_brief": "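Z'-LYTE kinase assay. Compounds tested as 3-fold serial dilutions in aqueous solution containing 4% DMSO. Fluorescence read at 400 nm excitation and 445/520 nm emission. IC50 is the mean of ≥3 assays in triplicate.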"}, "[5]": {"target": "T2, Tyrosine-protein kinase Tec (Homo sapiens, UniProt P42680)", "T2 sequence (P42680 whole entry)": "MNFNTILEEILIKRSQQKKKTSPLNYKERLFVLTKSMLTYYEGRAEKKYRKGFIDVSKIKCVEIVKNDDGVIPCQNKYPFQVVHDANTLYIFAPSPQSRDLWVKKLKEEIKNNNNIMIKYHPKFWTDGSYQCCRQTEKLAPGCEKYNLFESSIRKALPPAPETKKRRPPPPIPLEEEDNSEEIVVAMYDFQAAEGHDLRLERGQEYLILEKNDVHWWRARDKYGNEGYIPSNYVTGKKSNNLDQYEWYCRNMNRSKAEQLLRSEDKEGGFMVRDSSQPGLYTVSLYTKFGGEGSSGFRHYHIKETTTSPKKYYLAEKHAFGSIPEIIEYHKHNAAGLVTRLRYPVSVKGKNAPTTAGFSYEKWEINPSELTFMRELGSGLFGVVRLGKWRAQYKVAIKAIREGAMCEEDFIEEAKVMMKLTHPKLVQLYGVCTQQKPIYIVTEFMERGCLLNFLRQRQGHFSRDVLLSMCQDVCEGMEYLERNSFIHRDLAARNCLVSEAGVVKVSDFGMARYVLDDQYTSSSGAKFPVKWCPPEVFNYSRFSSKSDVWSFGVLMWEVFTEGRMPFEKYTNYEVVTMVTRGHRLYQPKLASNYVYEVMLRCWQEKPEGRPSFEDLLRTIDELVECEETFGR", "assay": "Inhibition of recombinant human N-terminal GST-fused TEC catalytic domain (359 to 631 residues) expressed in baculovirus expression system using biotin-labelled STK/TK as substrate measured after 1 hr by HTRF assay", "method_in_brief": "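HTRF KinEase format: TEC kinase and substrate mixed with serial compound concentrations at rt, then ATP added to start. Stopped after 1 h with EDTA detection solution containing europium anti-phosphotyrosine antibody and streptavidin-XL665. Read after a further 1 h at rt. Mean of ≥3 assays in triplicate.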"}, "[6]": {"target": "T3, Tyrosine-protein kinase ITK/TSK (Homo sapiens, UniProt Q08881)", "T3 sequence (Q08881 whole entry)": "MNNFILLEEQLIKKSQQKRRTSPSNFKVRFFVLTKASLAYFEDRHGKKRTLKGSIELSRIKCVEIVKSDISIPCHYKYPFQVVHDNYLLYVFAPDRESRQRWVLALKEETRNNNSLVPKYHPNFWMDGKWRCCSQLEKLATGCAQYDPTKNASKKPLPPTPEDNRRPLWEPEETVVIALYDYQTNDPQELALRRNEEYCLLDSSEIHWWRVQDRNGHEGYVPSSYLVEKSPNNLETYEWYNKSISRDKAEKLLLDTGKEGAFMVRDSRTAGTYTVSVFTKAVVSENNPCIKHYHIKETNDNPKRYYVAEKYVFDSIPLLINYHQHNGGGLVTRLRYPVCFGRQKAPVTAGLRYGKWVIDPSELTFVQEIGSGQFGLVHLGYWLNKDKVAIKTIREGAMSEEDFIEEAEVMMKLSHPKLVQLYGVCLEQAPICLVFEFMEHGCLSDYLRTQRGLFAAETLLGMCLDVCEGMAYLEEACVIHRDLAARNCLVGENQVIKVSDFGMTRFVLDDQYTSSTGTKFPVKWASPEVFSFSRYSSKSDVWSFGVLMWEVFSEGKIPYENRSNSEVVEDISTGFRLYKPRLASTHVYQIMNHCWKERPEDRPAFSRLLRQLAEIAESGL", "assay": "Inhibition of recombinant human ITK (352 to 617 residues) using myelin basic protein as substrate measured after 40 mins in presence of [gamma33P]ATP by scintillation counting analysis"}, "[7]": {"assay": "Inhibition of recombinant mouse full-length BLK V421E mutant using poly(Glu, Tyr) 4:1 as substrate measured after 40 mins in presence of [gamma33P]ATP by scintillation counting analysis", "method_in_brief": "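Radiometric assay with BLK in 50 mM Tris pH 7.5, 0.1 mM EGTA, 0.1 mM Na3VO4, 0.1% mercaptoethanol, 0.1 mg/mL poly(Glu,Tyr) 4:1, 10 mM Mg acetate and [γ-33P]-ATP. Started with Mg/ATP at room temperature; 40 min. Stopped with 0.5% phosphoric acid, filtermat-spotted, washed, scintillation counted. Mean of ≥3 assays in triplicate.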"}, "[8]": {"target": "Proto-oncogene tyrosine-protein kinase Src (Homo sapiens, UniProt P12931)", "sequence (P12931 2-536 limits assumed)": "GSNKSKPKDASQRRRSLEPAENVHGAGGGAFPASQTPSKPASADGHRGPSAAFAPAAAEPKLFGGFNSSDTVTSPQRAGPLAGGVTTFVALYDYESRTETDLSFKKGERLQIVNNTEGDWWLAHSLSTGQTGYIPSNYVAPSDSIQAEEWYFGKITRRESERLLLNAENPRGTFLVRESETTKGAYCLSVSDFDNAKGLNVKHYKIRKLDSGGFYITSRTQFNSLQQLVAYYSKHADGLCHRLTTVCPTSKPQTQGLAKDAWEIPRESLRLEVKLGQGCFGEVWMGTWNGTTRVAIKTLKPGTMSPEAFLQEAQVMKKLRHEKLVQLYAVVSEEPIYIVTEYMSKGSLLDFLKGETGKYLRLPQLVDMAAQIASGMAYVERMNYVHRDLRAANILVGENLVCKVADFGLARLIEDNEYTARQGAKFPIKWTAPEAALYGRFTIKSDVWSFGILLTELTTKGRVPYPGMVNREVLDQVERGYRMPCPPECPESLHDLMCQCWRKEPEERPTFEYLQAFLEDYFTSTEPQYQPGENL", "assay": "Inhibition of recombinant full-length human SRC using KVEKIGEGTYGVVYK as substrate measured after 40 mins in presence of [gamma33P]ATP by scintillation counting analysis", "method_in_brief": "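Started with Mg/ATP at room temperature; 40 min incubation. Stopped with 0.5% phosphoric acid, filtermat-spotted, washed, scintillation counted. Mean of ≥3 assays in triplicate.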"}, "[9]": {"target": "Tyrosine-protein kinase Fyn (Homo sapiens, UniProt P06241)", "sequence (P06241 whole entry)": "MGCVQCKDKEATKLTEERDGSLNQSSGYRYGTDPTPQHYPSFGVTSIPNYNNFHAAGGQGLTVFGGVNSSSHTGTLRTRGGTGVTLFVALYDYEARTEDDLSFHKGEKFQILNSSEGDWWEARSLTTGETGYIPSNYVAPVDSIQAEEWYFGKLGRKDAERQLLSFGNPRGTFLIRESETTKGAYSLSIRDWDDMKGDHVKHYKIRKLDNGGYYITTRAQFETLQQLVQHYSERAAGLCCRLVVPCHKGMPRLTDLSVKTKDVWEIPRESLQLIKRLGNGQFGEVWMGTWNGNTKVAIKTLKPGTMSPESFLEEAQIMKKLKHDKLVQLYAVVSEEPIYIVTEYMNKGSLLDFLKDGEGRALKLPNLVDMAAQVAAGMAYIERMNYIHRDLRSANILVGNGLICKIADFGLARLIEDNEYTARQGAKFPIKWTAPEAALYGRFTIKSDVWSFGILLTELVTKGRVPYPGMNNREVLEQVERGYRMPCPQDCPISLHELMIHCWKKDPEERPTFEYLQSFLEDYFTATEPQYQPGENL", "assay": "Inhibition of human full-length recombinant FYN using KVEKIGEGTYGVVYK as substrate measured after 40 mins in presence of [gamma-33P]-ATP by scintillation counting analysis", "method_in_brief": "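Started with Mg/ATP; 40 min at room temperature. Stopped with 0.5% phosphoric acid, spotted onto P30 filtermat, washed, scintillation counted. Mean of ≥3 assays in triplicate.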"}, "[10]": {"target": "Tyrosine-protein kinase Yes (Homo sapiens, UniProt P07947)", "sequence (P07947 whole entry)": "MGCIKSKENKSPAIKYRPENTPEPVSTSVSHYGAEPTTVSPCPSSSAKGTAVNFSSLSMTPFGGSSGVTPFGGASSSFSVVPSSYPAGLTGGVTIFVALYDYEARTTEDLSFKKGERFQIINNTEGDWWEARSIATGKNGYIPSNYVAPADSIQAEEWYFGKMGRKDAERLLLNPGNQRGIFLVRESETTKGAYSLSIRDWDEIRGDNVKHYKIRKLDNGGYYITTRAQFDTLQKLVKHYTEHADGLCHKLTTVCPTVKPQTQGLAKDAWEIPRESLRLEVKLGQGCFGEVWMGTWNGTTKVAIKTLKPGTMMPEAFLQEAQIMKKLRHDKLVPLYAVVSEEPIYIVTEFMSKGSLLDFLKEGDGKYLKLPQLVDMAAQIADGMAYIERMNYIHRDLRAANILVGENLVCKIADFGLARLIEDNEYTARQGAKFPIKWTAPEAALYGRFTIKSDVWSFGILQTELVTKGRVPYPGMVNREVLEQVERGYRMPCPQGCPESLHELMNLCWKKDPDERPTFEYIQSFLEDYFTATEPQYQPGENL", "assay": "Inhibition of human full-length recombinant YES using poly(Glu, Tyr) 4:1 as substrate measured after 40 mins in presence of [gamma-33P]-ATP by scintillation counting analysis", "method_in_brief": "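Started with Mg/ATP at room temperature; 40 min incubation. Stopped with 0.5% phosphoric acid, spotted onto Filtermat A, washed, scintillation counted. Mean of ≥3 assays in triplicate.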"}, "Homo sapiens [11]": {"organism": "Homo sapiens", "assay": "Selectivity ratio of IC50 for recombinant human ITK (352 to 617 residues) to IC50 for inhibition of FAM-labeled peptide binding to full-length human N-terminal GST-tagged BTK (2 to 659 residues) expressed in baculovirus infected Sf21 insect cells", "method_in_brief": "(§1)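 Ratio of kinase IC50 to BTK IC50. BTK measured by off-chip mobility shift: compound preincubated 10 min with BTK in 50 mM HEPES pH 7.5, 0.01% Brij-35, then FAM-labelled peptide and ATP added, 28 °C. Stopped with EDTA buffer; percent conversion fitted for IC50. Each panel kinase assayed in triplicate.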"}, "Homo sapiens [12]": {"organism": "Homo sapiens", "assay": "Selectivity ratio of IC50 for recombinant human N-terminal GST-fused TEC catalytic domain (359 to 631 residues) expressed in baculovirus expression system to IC50 for inhibition of FAM-labeled peptide binding to full-length human N-terminal GST-tagged BTK (2 to 659 residues) expressed in baculovirus infected Sf21 insect cells", "method_in_brief": "as §1"}, "Homo sapiens [13]": {"organism": "Homo sapiens", "assay": "Selectivity ratio of IC50 for recombinant mouse full-length BLK V421E mutant to IC50 for inhibition of FAM-labeled peptide binding to full-length human N-terminal GST-tagged BTK (2 to 659 residues) expressed in baculovirus infected Sf21 insect cells", "method_in_brief": "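Ratio is BLK IC50 divided by BTK IC50. BLK: radiometric, 50 mM Tris pH 7.5, 0.1 mM EGTA, 0.1 mM Na3VO4, 0.1% mercaptoethanol, 0.1 mg/mL poly(Glu,Tyr) 4:1, 10 mM Mg acetate, [γ-33P]ATP, 40 min room temperature, phosphoric acid stop, filter-bound scintillation counting. BTK: off-chip mobility shift with FAM-peptide. Triplicates, ≥3 assays.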"}, "Homo sapiens [14]": {"organism": "Homo sapiens", "assay": "Selectivity ratio of IC50 for recombinant full-length human SRC to IC50 for inhibition of FAM-labeled peptide binding to full-length human N-terminal GST-tagged BTK (2 to 659 residues) expressed in baculovirus infected Sf21 insect cells", "method_in_brief": "as §1"}}}
{"smiles": "COc1cc2cn[nH]c2cc1-c1ccc(F)c2c(N)c(C(N)=O)cnc12", "values": [{"measurement": "EC50", "setting": "[1]", "value": 42.7, "unit": "nM"}, {"measurement": "solubility kinetic at 24 h", "setting": "[2]", "value": 7.3, "unit": "µg/mL"}, {"measurement": "IC50", "setting": "[3]", "value": 5.3, "unit": "nM"}, {"measurement": "IC50", "setting": "[4]", "value": "> 2000", "unit": "nM"}, {"measurement": "IC50", "setting": "[5]", "value": 227, "unit": "nM"}, {"measurement": "IC50", "setting": "[6]", "value": 307, "unit": "nM"}, {"measurement": "IC50", "setting": "[7]", "value": 150, "unit": "nM"}, {"measurement": "IC50", "setting": "[8]", "value": 903, "unit": "nM"}, {"measurement": "IC50", "setting": "[9]", "value": 165, "unit": "nM"}, {"measurement": "IC50", "setting": "[10]", "value": "> 10000", "unit": "nM"}, {"measurement": "Ratio IC50", "setting": "Homo sapiens [11]", "value": 58}, {"measurement": "Ratio IC50", "setting": "Homo sapiens [12]", "value": 43}, {"measurement": "Ratio IC50", "setting": "Homo sapiens [13]", "value": 28}, {"measurement": "Ratio IC50", "setting": "Homo sapiens [14]", "value": 170}]}
